Only some compounds are listed: those with a hit (about 2.6% of all), similar ones and a draw of the others.
SENP8 block-1: SENP8 protease inhibitors, primary screen, biochemical, luminescence. 1.2% of 330,000 active. Sentrin-specific protease 8 (Homo sapiens), Q96LD8. inhibition, % at 10 µM. AID 2540, 2010. purified SENP8, Z-RLRGG-aminoluciferin cleavage; in the data active means inhibition above about 50%
Target sequence (Q96LD8 whole entry, looked up): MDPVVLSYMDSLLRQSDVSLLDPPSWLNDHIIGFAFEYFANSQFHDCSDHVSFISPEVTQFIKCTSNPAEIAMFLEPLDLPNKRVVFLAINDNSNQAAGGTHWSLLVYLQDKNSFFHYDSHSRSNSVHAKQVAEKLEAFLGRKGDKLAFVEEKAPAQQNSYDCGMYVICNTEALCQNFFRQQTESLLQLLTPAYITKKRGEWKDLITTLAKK
SENP6 inh: SENP6 protease inhibitors, primary screen, biochemical, luminescence, uHTS; AID 2599, 2010; Recombinant SENP6 catalytic domain, aminoluciferin luminescence; 1.8% of 330,000 active; inhibition, % at 10 µM;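 active means inhibition above about 50% at the single tested dose, limit read from the data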
SENP8 block-2: human SENP8 protease inhibitors, primary screen, biochemical, fluorescence, Nedd8 protein substrate, uHTS; AID 602440, 2012; inhibition, % at 20 µM; 0.64% of 360,000 active; recombinant SENP8; Sentrin-specific protease 8 (Homo sapiens), Q96LD8; in the data active means inhibition mostly above about 40%, no sharp cut-off; inactive means mostly below about 27%
Platelet DG rel: inhibitors of platelet dense granule secretion, primary screen, cell-based, MLPCN, human platelets; human platelet-rich plasma, SFLLRN dense granule ATP release, luminescence; inhibition, %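 (compounds screened at 7.5 µM in platelet-rich plasma)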; 0.22% of 300,000 active; AID 1663, 2009;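 active means mean replicate score, as percent of positive control, at or above 50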
SENP7 inh: SENP7 protease inhibitors, primary screen, biochemical, luminescence, uHTS; recombinant SENP7, Z-RLRGG-aminoluciferin luminescence, 40 min; 1.5% of 330,000 active; Sentrin-specific protease 7 (Homo sapiens), Q9BQF6; inhibition, % at 5 µM;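 active means inhibition above about 50% at the single test dose, limit read from the data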
SENP1 FRET inh: human SENP1 catalytic domain inhibitors, primary screen, biochemical, FRET, uHTS; Sentrin-specific protease 1 (Homo sapiens), Q9P0U3; recombinant SENP1 catalytic domain, CyPet-SUMO1-YPet FRET cleavage; inhibition, % at 10 µM; 0.21% of 360,000 active; AID 624204, 2012;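 active means inhibition at least 30% at 10 µM, raw YFP signal under a set limit, fluorescence ratio 0.5 to 1.5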
Target sequence (Q9P0U3 419-644 limits assumed): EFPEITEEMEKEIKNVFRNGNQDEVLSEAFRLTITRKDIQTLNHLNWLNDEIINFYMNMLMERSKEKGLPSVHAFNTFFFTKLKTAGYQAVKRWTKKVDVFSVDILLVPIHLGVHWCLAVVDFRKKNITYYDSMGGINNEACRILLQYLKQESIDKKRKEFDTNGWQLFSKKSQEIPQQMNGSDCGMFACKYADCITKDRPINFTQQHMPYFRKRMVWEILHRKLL
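Test system: hSENP1 catalytic domain, recombinant; Amount: 20 pM final SENP1 enzyme; Medium: Tris pH 8 buffer plus EDTA, NaCl, BME, BSA, NP40, catalase; Schedule: 50 min enzyme reaction, room temperature, light-protected; Technique: FRET fluorescence in CFP and YFP emission channels; Controls: no-enzyme wells low, DMSO-plus-enzyme wells high control.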
SENP8 conf: SENP8 protease inhibitors, retest, confirmation, biochemical, luminescence, single concentration. shares compounds with SENP7 inh. Recombinant SENP8, Z-RLRGG-aminoluciferin luminescence, 60 min. inhibition, % at 12.5 µM. 40% of 6,200 active;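 active means mean inhibition across replicates above about 50%, limit read from the data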
SENP6 conf: SENP6 protease inhibitors, confirmation, biochemical, luminescence, single concentration | shares compounds with SENP7 inh | recombinant SENP6, Z-RLRGG-aminoluciferin luminescence | inhibition, % at 12.5 µM | 58% of 6,200 active | AID 488915, 2010
SENP7 confirm: SENP7 protease inhibitors, retest, confirmation, biochemical, luminescence, single concentration. shares compounds with SENP7 inh. recombinant SENP7, Z-RLRGG-aminoluciferin luminescence, 40 min. inhibition, % at 12.5 µM. 69% of 6,200 active
Casp3 select: caspase-3 protease inhibitors, confirmation, selectivity assay for SENP inhibitor project, biochemical, single concentration; shares compounds with SENP7 inh; purified caspase-3, Z-DEVD-aminoluciferin luminescence, 60 min; inhibition, % at 12.5 µM; 60% of 6,200 active; AID 488918, 2010;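 active means mean inhibition above about 50%, limit read from the data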
Target sequence (P42574 28-227 limits assumed): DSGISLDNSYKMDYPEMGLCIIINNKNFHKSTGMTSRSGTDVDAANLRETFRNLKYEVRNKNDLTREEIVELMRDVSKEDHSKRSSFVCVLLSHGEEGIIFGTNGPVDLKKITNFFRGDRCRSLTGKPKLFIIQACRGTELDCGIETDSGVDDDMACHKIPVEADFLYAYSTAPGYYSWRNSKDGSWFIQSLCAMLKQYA
Luc interf: luminescence interference (SENP counter-screen); shares compounds with SENP7 inh; Pre-incubated SENP8/Z-RLRGG-aminoluciferin, luciferase luminescence interference; inhibition, % at 12.5 µM; 39% of 6,200 active; AID 488919;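 active means mean inhibition above about 50% when retested at one dose, limit read from the data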
A number is an active result.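 How the source made its calls, unless noted: active means mean inhibition above about 50% in the one-dose retest (limit read from the data); inactive means the rest.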

How did CC(=O)Nc1ccccc1C(=O)C(=O)Nc1ccc(F)c(Cl)c1 do in these assays?
SENP8 block-1: inactive; SENP6 inh: inactive; SENP8 block-2: inactive; Platelet DG rel: inactive; SENP7 inh: inactive; SENP1 FRET inh: inactive

What do the screens show for `NS(=O)(=O)c1ccc(NC(=O)COC(=O)c2ccc([N+](=O)[O-])s2)cc1`?
SENP8 block-1: 59; SENP6 inh: inactive; SENP8 block-2: inactive; Platelet DG rel: inactive; SENP7 inh: inactive; SENP1 FRET inh: inactive; SENP8 conf: inactive; SENP6 conf: 86; SENP7 confirm: inactive; Casp3 select: inactive; Luc interf: inactive

How did COC(=O)c1ccc(N=Nc2ccccc2)cc1 do in these assays?
SENP8 block-1: inactive; SENP6 inh: inactive; SENP8 block-2: inactive; Platelet DG rel: inactive; SENP7 inh: 59; SENP1 FRET inh: inactive; SENP8 conf: inactive; SENP6 conf: 57; SENP7 confirm: 86; Casp3 select: inactive; Luc interf: inactive

How did COc1cccc2c1C1COC3C4CC(C(=O)O)C(C(C2)N13)N4C (stereo not drawn) do in these assays?
SENP8 block-2: inactive; SENP1 FRET inh: inactive

How did O=c1oc2ccc3ccccc3c2cc1-c1nnc(-c2cccs2)o1 do in these assays?
SENP8 block-1: inactive; SENP6 inh: inactive; SENP8 block-2: inactive; Platelet DG rel: inactive; SENP7 inh: inactive; SENP1 FRET inh: inactive

What do the screens show for `COc1ccc(N=Cc2c(O)[nH]c3ccccc23)cc1`?
SENP8 block-1: 65.9; SENP6 inh: inactive; SENP8 block-2: inactive; Platelet DG rel: inactive; SENP7 inh: 67.9; SENP1 FRET inh: inactive; SENP8 conf: inactive; SENP6 conf: 83.0; SENP7 confirm: 98.8; Casp3 select: 76.2; Luc interf: inactive

Results for Cc1ccsc1C(=O)OC(C)C(=O)NC1CCCCC1C (stereo not drawn) ?
SENP8 block-1: inactive; SENP6 inh: inactive; SENP8 block-2: inactive; SENP7 inh: inactive; SENP1 FRET inh: inactive

What do the screens show for `Cc1nn(CC(=O)N(C)C2(C#N)CCCCC2)c(C)c1[N+](=O)[O-]`?
SENP8 block-1: inactive; SENP6 inh: inactive; SENP8 block-2: inactive; SENP7 inh: inactive; SENP1 FRET inh: inactive

What do the screens show for `CC(C)(c1ccccc1)c1ccc(OCc2ccc(C(=O)O)o2)cc1`?
SENP8 block-1: 60.5; SENP6 inh: 72.6; SENP8 block-2: inactive; SENP7 inh: inactive; SENP1 FRET inh: inactive; SENP8 conf: inactive; SENP6 conf: 72.7; SENP7 confirm: 73.2; Casp3 select: inactive; Luc interf: 78.4

Results for CC1CN(C(=O)c2ccccc2NS(=O)(=O)c2ccc(Cl)cc2)CC(C)O1 (stereo not drawn) ?
SENP8 block-1: inactive; SENP6 inh: inactive; SENP8 block-2: inactive; SENP7 inh: inactive; SENP1 FRET inh: inactive

What do the screens show for `COc1ccc(C(=O)O/N=C(\N)c2ccc(Cl)cc2)cc1`?
SENP8 block-1: inactive; SENP6 inh: 58; SENP8 block-2: inactive; Platelet DG rel: inactive; SENP7 inh: 68; SENP1 FRET inh: inactive; SENP8 conf: inactive; SENP6 conf: inactive; SENP7 confirm: 84; Casp3 select: 72; Luc interf: inactive

How did COC(=O)c1ccc2nc(-c3cccc(N)c3)cn2c1 do in these assays?
SENP8 block-1: inactive; SENP6 inh: inactive; SENP8 block-2: inactive; Platelet DG rel: inactive; SENP7 inh: 66; SENP1 FRET inh: inactive; SENP8 conf: 60; SENP6 conf: 62; SENP7 confirm: 86; Casp3 select: 86; Luc interf: 69

What do the screens show for `COc1cc(C(O)c2nc(-c3ccc(C)c(C)c3)cs2)ccc1F` (stereo not drawn)?
SENP8 block-2: inactive; SENP1 FRET inh: inactive

What do the screens show for `COc1cccc(/C=N/NC(=O)c2ccc(-n3cnnn3)cc2)c1`?
SENP8 block-1: inactive; SENP6 inh: inactive; SENP8 block-2: inactive; SENP7 inh: inactive; SENP1 FRET inh: inactive

What do the screens show for `Clc1ccccc1-c1nnc(-c2cccnc2)o1`?
SENP8 block-1: inactive; SENP6 inh: inactive; SENP8 block-2: inactive; Platelet DG rel: inactive; SENP7 inh: inactive; SENP1 FRET inh: inactive

How did O=C(COc1ccc(C(F)(F)F)cc1[N+](=O)[O-])Nc1cccc(C(F)(F)F)c1 do in these assays?
SENP8 block-1: inactive; SENP6 inh: inactive; SENP8 block-2: inactive; Platelet DG rel: inactive; SENP7 inh: inactive; SENP1 FRET inh: inactive

What do the screens show for `O=C(Cc1ccc(Cl)cc1)Nc1nc2ccccc2[nH]1`?
SENP8 block-1: inactive; SENP6 inh: inactive; SENP8 block-2: inactive; Platelet DG rel: inactive; SENP7 inh: inactive; SENP1 FRET inh: inactive

How did Cc1nc2ccc(NC(=O)c3ccc(Cl)nc3)cc2s1 do in these assays?
SENP8 block-1: inactive; SENP6 inh: 92; SENP8 block-2: inactive; Platelet DG rel: inactive; SENP7 inh: inactive; SENP1 FRET inh: inactive; SENP8 conf: inactive; SENP6 conf: inactive; SENP7 confirm: inactive; Casp3 select: inactive; Luc interf: inactive

What do the screens show for `CC(OC(=O)CCN=C1NS(=O)(=O)c2ccccc21)C(=O)c1ccccc1` (stereo not drawn)?
SENP8 block-1: inactive; SENP6 inh: inactive; SENP8 block-2: inactive; Platelet DG rel: inactive; SENP7 inh: inactive; SENP1 FRET inh: inactive

How did CCCCCCCCCCCCCCC[C@@H](O)[C@@H](N)CO do in these assays?
SENP8 block-2: inactive; SENP1 FRET inh: inactive

How did COc1cccc(C=Nc2cccc3c(=O)[nH][nH]c(=O)c23)c1O do in these assays?
SENP8 block-1: 64.6; SENP6 inh: 67.1; SENP8 block-2: inactive; Platelet DG rel: inactive; SENP7 inh: 93.1; SENP1 FRET inh: inactive; SENP8 conf: inactive; SENP6 conf: inactive; SENP7 confirm: inactive; Casp3 select: inactive; Luc interf: inactive

From PubChem BioAssay
